According to ChEMBL document CHEMBL1135749, “Stereoselective synthesis and antiviral activity of D-2',3'-didehydro-2',3'-dideoxy-2'-fluoro-4'-thionucleosides” (J Med Chem, 2002):

Key:
[1] = Antiviral activity against HIV-1xxBRU […] strain in human PBM cells; type: functional; details: PBMC
Procedure, shortened: (§1)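 Molecular infectious clones HIV-1 xxBru and HIV-1 M184Vpitt used in PHA-stimulated human PBM cells. Bulk 1 h infection at 100 TCID50/1 × 10⁷ cells (flask) or 200 TCID50/6 × 10⁵ cells/well. Cells then exposed to 10-fold serial compound dilutions for 5 days at 37 °C. Read-out was pelleted-virus RT activity with ³H-TTP. EC50 by the median effect method.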

[2] = Antiviral activity against (HIV-1M184V) mutant strain in human PBM cells; type: functional; details: PBMC; procedure, shortened: as §1
[3] = Anti-viral activity against HIV-1 in human PBM cells; type: functional, cell-based; details: PBMC
Procedure, shortened: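 PHA-stimulated (2-3 days) human PBM cells from healthy seronegative donors, infected in bulk for 1 h with HIV-1 LAI (100 TCID50/1 × 10⁷ cells flask or 200 TCID50/6 × 10⁵ cells/well). Cells then placed on 10-fold serial compound dilutions in RPMI-1640 with IL-2, 5 days at 37 °C. Supernatant RT activity measured by ³H-TTP incorporation on poly(rA)·oligo(dT). EC50 obtained by the median effect method.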

[4] = In vitro cytotoxicity against human peripheral blood mononuclear (PBM) cells; type: cell-based
Procedure, shortened: (§2)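 Uninfected log-phase cells seeded on 10-fold serial drug dilutions: Vero at 5 × 10³, CEM at 2.5 × 10³, and PHA-stimulated PBM at 5 × 10⁴ cells/well. Incubated at 37 °C in 5% CO₂ for 3 days (Vero), 4 days (CEM) or 5 days (PBM). MTT added overnight, then solubilized and read at 570 nm. IC50 by the median effect method.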

Vero = test: Cytotoxicity against Vero cells; type: cell-based; details: Chlorocebus sabaeus; procedure, shortened: as §2
CCRF-CEM = test: Cytotoxicity against CEM cells; type: cell-based; details: Homo sapiens; procedure, shortened: as §2
[5] = biological target: Adenosine deaminase (Bos taurus) (UniProt P56658); test: Half life value of the compound

half-life [5] [min]	SMILES	EC90 [1] [µM]	EC90 [2] [µM]	EC50 [3] [µM]	IC50 [4] [µM]	IC50 (Vero) [µM]	IC50 (CCRF-CEM) [µM]
	Nc1ccn([C@@H]2CS[C@H](CO)O2)c(=O)n1 [LAMIVUDINE]	0.08	535				
	O=c1[nH]cnc2c1ncn2[C@@H]1S[C@H](CO)C=C1F			43.6	> 100	> 100	> 100
	O=c1nc(O)ccn1[C@@H]1S[C@H](CO)C=C1F			> 100	> 100	> 100	> 100
	Cc1cn([C@@H]2S[C@H](CO)C=C2F)c(=O)nc1O			92.3	> 100	53	> 100
	Nc1ccn([C@@H]2S[C@H](CO)C=C2F)c(=O)n1	5	125	1.3	> 100	> 100	> 100
42	Nc1ncnc2c1ncn2[C@@H]1O[C@H](CO)C=C1F						
	Nc1nc(=O)n([C@@H]2S[C@H](CO)C=C2F)cc1F			11.6	> 100	> 100	> 100
0.5	Nc1ncnc2c1ncn2[C@@H]1O[C@H](CO)[C@@H](O)[C@H]1O [ADENOSINE]						
	Cc1cn([C@H]2C[C@H](N=[N+]=[N-])[C@@H](CO)O2)c(=O)[nH]c1=O [ZIDOVUDINE]	0.01	0.003	0.004	> 100		
	Nc1nc2c(ncn2[C@@H]2S[C@H](CO)C=C2F)c(=O)[nH]1			80.5	> 100	> 100	> 100
	Nc1nc(F)nc2c1ncn2[C@@H]1S[C@H](CO)C=C1F			1.2	1.5	7.6	1.1

SMILES	half-life [5] [min]	EC90 [1] [µM]	EC90 [2] [µM]	EC50 [3] [µM]	IC50 [4] [µM]	IC50 (Vero) [µM]	IC50 (CCRF-CEM) [µM]
Nc1ncnc2c1ncn2[C@@H]1S[C@H](CO)C=C1F	33			8.1	> 100	> 100	> 100
